As usually defined, the inhibition is the drop in the measured response relative to a control, in per cent. In general, ΔTm refers to the change in melting temperature against a reference sample. As usually defined, the IC50 is the concentration that inhibits the measured activity by half. Lower therefore signals greater potency in that assay.

Active and inactive are the calls of the source. The calls are words filed in the database; no cut-off is given here.

This note sets out measurements from ChEMBL document CHEMBL4257586, “Polyheteroaryl Oxazole/Pyridine-Based Compounds Selected in Vitro as G-Quadruplex Ligands Inhibit Rock Kinase and Exhibit Antiproliferative Activity” (J Med Chem, 2018).

Series [1] relates to A549. Description: Cytotoxicity against human A549 cells assessed as presence of large vesicles at 2 uM after 24 to 48 hrs by Hoechst 33342 staining-based laser confocal microscopy. The class given is functional, cell-based.
Series [2] concerns the target T1, Rho-associated protein kinase 2 (Homo sapiens, UniProt O75116). In words: Inhibition of ROCK2 in human HeLa cells assessed as reduction in cofilin phosphorylation at Ser3 at 5 uM after 3 hrs by immunofluorescence assay. The class given is cell-based. In a few lines:
(§1)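 HeLa cells treated 3 h at 2 or 5 μM, with Y-27632 and untreated controls, then formaldehyde-fixed. Phospho-MYPT1 Thr853 or phospho-cofilin Ser3 immunostained with DNA. Confocal 0.5 μm slices plus z-projection, with acquisition settings fixed from the control.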

Series [3] addresses T1, Rho-associated protein kinase 2. In words: Inhibition of ROCK2 in human HeLa cells assessed as reduction in cofilin phosphorylation at Ser3 at 5 uM after 3 hrs by Western blot analysis. In kind it is cell-based. In a few lines: (§2)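 HeLa cells treated 3 h at 2 or 5 μM, then lysed in RIPA buffer with protease and phosphatase inhibitors. Western blot probed with anti-phospho-cofilin Ser3 and anti-actin (1/1000) on the same split membrane; luminescence detection.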

The target is the same in series [4]. In words: Inhibition of ROCK2 in human HeLa cells assessed as reduction in MYPT1 phosphorylation at Thr853 at 5 uM after 3 hrs by immunofluorescence assay. The class given is cell-based. In a few lines: as §1
Series [5] is described as follows: Drug uptake in human HeLa cell cytoplasm at 3.3 uM after 17 hrs imaged with 488 nm excitation by intrinsic fluorescence based assay. In kind it is ADME, subcellular. In a few lines: (§3)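 HeLa cells treated 17 h at 2 μM, or 3.3 μM for one analogue. Imaged by confocal microscopy with no added fluorophore, using 488 nm excitation, plus 405 nm excitation for the 3.3 μM treatment. Intrinsic compound fluorescence was compared with cell background near 510 nm.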

Series [6] deals with HeLa. Description: Induction of cell cycle arrest in human HeLa cells at 2 uM after 48 hrs by propidium iodide-staining based flow cytometry. The class given is functional. In a few lines:
(§4)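 HeLa cells serum-starved 96 h for synchronization, then released and treated 48 h. Fixed in ice-cold 70% ethanol 1 h, stained with propidium iodide 50 μg/mL plus RNase A 0.2 mg/mL for 15 min at 37 °C, and analyzed by FACS.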
Background: A flow cytometer gives signals particle by particle.

In series [7] the test system is A-375. In words: Induction of double stranded DNA breaks in human A375 cells assessed as gamma-H2Ax phosphorylation at 2 uM after 24 to 48 hrs by Hoechst 33342 staining-based laser confocal microscopy. In kind it is functional, cell-based.
The nature of series [8]: Drug uptake in human HeLa cell nucleus at 3.3 uM after 17 hrs imaged with 488 nm excitation by intrinsic fluorescence based assay. In kind it is ADME, subcellular. In a few lines:
as §3

Series [9] can be described thus: Drug uptake in human HeLa cell nucleus at 3.3 uM after 17 hrs imaged with 405 nm excitation by intrinsic fluorescence based assay. In kind it is ADME, subcellular. In a few lines: as §3
The subject of series [10] is HeLa. Description: Cytotoxicity against human HeLa cell spheroids assessed as effect on ATP content at 1 to 4 uM administered at day 3 post expansion and measured on day 6 by bioluminescence based assay. The class given is functional. In a few lines: (§5)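 HeLa cells plated at 800/well in ultralow-adherence plates; one spheroid formed within 24 h at 37 °C, 5% CO2, grown in complete medium. Drug added at day 3, at four concentrations per compound. Largest section area measured daily by confocal imaging, five spheroids per condition. ATP-based CellTiter-Glo 3D luminescence read at day 6 after dosing.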

Series [11] has as its system HeLa. Description: Cytotoxicity against human HeLa cell spheroids assessed as spheroid growth inhibition at 4 uM administered at day 3 post expansion and measured after […] by 3D-celltiter Glo assay relative to control. The class given is functional. In a few lines:
as §5
(In general: In ATP-based viability assays light output follows the ATP content of the culture.)

Series [12] in a line: Drug uptake in human HeLa cell cytoplasm at 3.3 uM after 17 hrs imaged with 405 nm excitation by intrinsic fluorescence based assay. In kind it is ADME, subcellular. In a few lines: as §3
A further series has as its system Quadruplex DNA. Description: Binding affinity to 6-FAM labeled human proto-oncogene sequence FMycT G-quadruplex DNA assessed as change in melting temperature at 1 uM in presence of K+ buffer (1 mM KCl, 99 mM LiCl, 10 mM Li cacodylate) by FRET assay. In kind it is nucleic-acid assay. In a few lines:
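FRET melting in duplicate. Dual-labelled oligo (6-FAM/TAMRA) at 0.2 μM with ligand at 1 μM, in 10 mM Li cacodylate pH 7.2. Buffer was 10 mM KCl + 90 mM LiCl for F21T and 1 mM KCl + 99 mM LiCl for FMycT. Sample annealed 90 °C 5 min, cooled to 4 °C overnight. Equilibrated 5 min at 25 °C, then ramped 0.5 °C/min to 95 °C. FAM read 492/516 nm, normalized; Tm taken at the fitted inflection point.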

In series [13] the target is T1, Rho-associated protein kinase 2. In words: Inhibition of ROCK2 in human HeLa cells assessed as reduction in cofilin phosphorylation at Ser3 at 2 uM after 3 hrs by Western blot analysis. In kind it is cell-based. In a few lines: as §2
Background: A western blot detects proteins with antibodies after separation by electrophoresis.

Series [14] has as its system HeLa. Description: Cytotoxicity against human HeLa cell spheroids assessed as effect on ATP content at 0.3 to 2 uM […] by bioluminescence based assay. The class given is functional.
Series [15] is described as follows: Drug uptake in human HeLa cell nucleus at 2 uM after 17 hrs imaged with 488 nm excitation by intrinsic fluorescence based assay. The class given is ADME, subcellular. In a few lines:
as §3

Series [16] concerns A549. In words: Cytotoxicity against human A549 cells assessed as presence of large vesicles at 1 uM after 24 to 48 hrs by Hoechst 33342 staining-based laser confocal microscopy. The class given is functional, cell-based.
For series [17], the system named is A549. In words: Antiproliferative activity against human A549 cells after 72 hrs by MTS assay. In kind it is functional, cell-based. To be noted: A549, 72 h. In a few lines: (§6)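 Cells seeded at day 0 in 96-well plates, serial compound dilutions added at day 1; viable cells read 72 h after drug addition by MTS tetrazolium assay, in triplicate. IC50 taken as concentration halving cell growth. One first trial, then two additional experiments on selected compounds.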

Series [18] concerns HeLa. Description: Induction of cell cycle arrest in human HeLa cells at 1 uM after 48 hrs by propidium iodide-staining based flow cytometry. In kind it is functional. In a few lines:
as §4

The nature of series [19]: Drug uptake in human HeLa cell cytoplasm at 2 uM after 17 hrs imaged with 488 nm excitation by intrinsic fluorescence based assay. The class given is ADME, subcellular. In a few lines: as §3
Series [20] concerns the target T1, Rho-associated protein kinase 2. Description: Inhibition of ROCK2 (unknown origin) at 1 uM by ATP competition assay relative to control. In a few lines:
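Single-point screen at 1 μM across a 50-kinase panel: recombinant enzymes, 33P-ATP radioactive filter-binding assay, duplicates, activity expressed relative to no-compound control.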

Series [21] relates to HeLa. In words: Cytotoxicity against human HeLa cell spheroids assessed as cell growth inhibition at 300 nM administered at day 3 post expansion and measured […] by 3D-celltiter Glo assay. The class given is functional, cell-based. In a few lines:
as §5

The next series deals with M21. Description: Antiproliferative activity against alpha5-integrin lacking human M21 cells after 72 hrs by MTS assay. To be noted: M21, 72 h. In kind it is functional, cell-based. In a few lines:
as §6

Another series relates to NCI-H358. In words: Antiproliferative activity against human NCI-H358 cells after 72 hrs by MTS assay. The class given is functional, cell-based. The note with it: NCI-H358, 72 h. In a few lines: as §6
Series [22] deals with A-375. In words: Induction of double stranded DNA breaks in human A375 cells assessed as gamma-H2Ax phosphorylation at 1 uM after 24 to 48 hrs by Hoechst 33342 staining-based laser confocal microscopy. The class given is functional, cell-based.
The subject of series [23] is HeLa. In words: Cytotoxicity against human HeLa cell spheroids assessed as effect on ATP content at 0.57 to 2 uM administered at day 3 post expansion and measured on day 6 by bioluminescence based assay. The class given is functional. In a few lines: as §5
In the next series the test system is HEK293. In words: Antiproliferative activity against HEK293 cells after 72 hrs by MTS assay. The class given is cell-based. To be noted: Homo sapiens, HEK293, 72 h. In a few lines: as §6
The subject of series [24] is HeLa. In words: Cytotoxicity against human HeLa cell spheroids assessed as cell growth inhibition at 570 nM administered at day 3 post expansion and […] by 3D-celltiter Glo assay. The class given is functional, cell-based. In a few lines: as §5

T1 sequence (O75116 whole entry, looked up): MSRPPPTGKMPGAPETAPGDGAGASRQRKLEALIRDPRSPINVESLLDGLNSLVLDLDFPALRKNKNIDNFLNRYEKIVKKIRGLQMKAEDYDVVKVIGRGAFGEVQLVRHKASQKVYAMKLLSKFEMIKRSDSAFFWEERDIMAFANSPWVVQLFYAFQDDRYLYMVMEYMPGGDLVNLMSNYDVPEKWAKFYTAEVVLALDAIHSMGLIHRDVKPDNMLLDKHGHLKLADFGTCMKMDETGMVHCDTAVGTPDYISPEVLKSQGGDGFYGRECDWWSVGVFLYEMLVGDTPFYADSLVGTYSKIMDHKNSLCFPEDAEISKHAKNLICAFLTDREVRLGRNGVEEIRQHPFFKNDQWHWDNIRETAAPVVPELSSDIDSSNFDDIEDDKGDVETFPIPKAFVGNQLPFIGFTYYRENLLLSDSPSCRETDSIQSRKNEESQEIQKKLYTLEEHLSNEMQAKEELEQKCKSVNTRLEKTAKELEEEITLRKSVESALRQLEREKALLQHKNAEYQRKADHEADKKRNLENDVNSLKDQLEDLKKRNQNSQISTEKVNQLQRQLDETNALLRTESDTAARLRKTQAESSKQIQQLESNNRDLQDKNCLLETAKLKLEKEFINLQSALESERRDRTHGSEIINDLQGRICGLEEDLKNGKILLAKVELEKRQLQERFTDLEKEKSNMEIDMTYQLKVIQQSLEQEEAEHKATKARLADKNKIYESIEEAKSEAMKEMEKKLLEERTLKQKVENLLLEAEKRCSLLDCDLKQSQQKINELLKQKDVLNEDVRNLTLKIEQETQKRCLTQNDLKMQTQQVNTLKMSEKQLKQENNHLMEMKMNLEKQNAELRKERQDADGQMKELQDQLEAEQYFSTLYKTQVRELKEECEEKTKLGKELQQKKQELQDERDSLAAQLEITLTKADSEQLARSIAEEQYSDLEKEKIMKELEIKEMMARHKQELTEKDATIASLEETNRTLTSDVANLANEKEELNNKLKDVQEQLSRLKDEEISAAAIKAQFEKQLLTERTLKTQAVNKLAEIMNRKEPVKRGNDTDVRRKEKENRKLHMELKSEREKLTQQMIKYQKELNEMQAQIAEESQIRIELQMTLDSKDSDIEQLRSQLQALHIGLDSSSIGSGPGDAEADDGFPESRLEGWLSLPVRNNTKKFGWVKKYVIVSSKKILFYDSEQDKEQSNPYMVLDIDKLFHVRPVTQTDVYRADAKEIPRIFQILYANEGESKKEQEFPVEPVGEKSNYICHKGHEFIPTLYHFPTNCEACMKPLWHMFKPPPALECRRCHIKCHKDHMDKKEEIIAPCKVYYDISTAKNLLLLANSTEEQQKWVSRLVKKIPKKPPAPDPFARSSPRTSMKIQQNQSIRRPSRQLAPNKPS

For the compound `CN(C)CCOc1cc(-c2ncc(-c3cccc(-c4cnco4)n3)o2)nc(-c2ncc(-c3cccc(-c4cnco4)n3)o2)c1`, the result with A549 [1] and with HeLa [10] was Active. The inhibition entry in [2], in series [3] and in [4] was “Active” in each case. Further, the Drug uptake entry in series [5], in series [8], in series [9] and in series [12] was “Active” throughout. Further, the result in the series on HeLa [6] and with A-375 [7] was inactive. Further, the “growth inhibition (GI)” value in the series with HeLa [11] is 25%. Besides, the ΔTm in the series with Quadruplex DNA was 3.4 to 6.4 °C.
For the compound `c1cc(-c2cnco2)nc(-c2cnc(-c3cccc(-c4cccc(-c5ncc(-c6cccc(-c7cnco7)n6)o5)n4)n3)o2)c1`, the inhibition entry in [13] was “Active”. The result in the series on HeLa [14] and with A549 [16] was Active. Further, the Drug uptake entry in [15] and in series [19] was “Active” throughout. For the same compound, the IC50 worked out at 3.95 µM with A549 [17], 3.57 µM with M21 and 3.75 µM with NCI-H358. Besides, the outcome with HeLa [18] and in the series with A-375 [22] was inactive. The compound also showed an inhibition in series [20] of 70%. Also, the “growth inhibition (GI)” value with HeLa [21] is “Active”.
In the case of `c1cc(-c2cnco2)nc(-c2cnc(-c3cccc(-c4ncc(-c5cccc(-c6cnco6)n5)o4)n3)o2)c1`, the inhibition result in series [13] was “Active”. Besides, the result with HeLa [23] and in the series on A549 [16] was Active. Further, the Drug uptake entry in series [15] and in series [19] was “Active” in each case. The IC50 in the series with A549 [17] is 2.71 µM; in the series on HEK293, 0.457 µM; in the series on M21, 7.24 µM; with NCI-H358, 7.7 µM. Moreover, in the series on HeLa [24], the “growth inhibition (GI)” value was “Active”. Further, the result in the series on HeLa [18] and in the series with A-375 [22] was inactive. In addition, in the series with Quadruplex DNA, the ΔTm is 3.4 to 6.4 °C.
